This is an account of results in PMC6714607 (ACS Omega, 2019).

Common to all, as to type: cell-based
In data set [1] the test system is THESCs uterus (immortalized fibroblast) cells. The experiment in a line: XTT cell viability assay, THESCs uterus. Conditions: 1 μM, 72 h, 37 °C, triplicates in 96-well plates. The method, boiled down:
(§1)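 Cells were grown in DMEM with 10% FCS and penicillin/streptomycin, then seeded at 3×10^3 per well in 96-well plates. After 24 h attachment, the medium was replaced and conjugate or its scrambled-sequence control was added. Plates were incubated 72 h at 37 °C in humidified 5% CO2, and proliferation was read by XTT assay per the kit instructions.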

Data set [2] has as its system normal uterus human fibroblast cells produced from a patient (Nf08 uterus). The experiment in a line: XTT cell viability assay, Nf08 uterus. Conditions: 1 μM, 72 h, 37 °C, triplicates in 96-well plates, Figure S9. The method, boiled down: as §1
A general note: Tetrazolium assays rely on reduction of a dye to a coloured formazan, in cell work by metabolically active cells.

Data set [3] has as its system U87MG glioblastoma cells. The experiment in a line: Colony formation. The conditions noted are these: 1.0 μM for 24 h, colonies counted after 2 weeks, triplicates. The method, boiled down:
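U87MG cells in DMEM with 10% FCS were treated for 24 h with 1.0 μM conjugate or its scrambled-sequence control. Cells were then seeded at 1000 and 500 per well in triplicate six-well plates. After 14 days, colonies were fixed with 2.5% glutaraldehyde for 10 min, stained with 1% methylene blue and counted. Colony numbers were taken from the triplicate plates.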

Another data set concerns miR-155. The experiment in a line: miR-155 expression by quantitative RT-PCR after PNA conjugate treatment. The conditions noted are these: U87MG cells, 0.5 μM PNA conjugate, 24 h, 37 °C, qRT-PCR in triplicates. The method, boiled down: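 U87MG cells were treated with 0.5 μM conjugate or its scrambled-sequence control for 24 h at 37 °C. Total microRNA was isolated, and cDNA was synthesised from 1 μg RNA. miR-155 was quantified by SYBR Green real-time PCR with miR-155-specific primers, in triplicate.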
In general terms: In qPCR the cycle at which signal appears reflects the starting amount.

Data set [4] deals with U87MG glioblastoma cells. The experiment in a line: XTT cell viability assay, U87MG. The conditions noted are these: 1 μM, 72 h, 37 °C, triplicates in 96-well plates. A digest of the protocol: as §1
For data set [5], the system named is U87MG glioblastoma cells. The experiment in a line: Confocal colocalization with Lyso-Tracker Red and Hoechst. Conditions: 0.5 μM, 3 h, 37 °C, Lyso-Tracker Red and Hoechst staining. The method, boiled down: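 U87MG cells were plated 12 h beforehand on glass chamber slides and grown to 70–80% confluence. They were given 0.5 μM FITC-labelled conjugate in fresh complete medium for 3 h at 37 °C under 5% CO2, then washed twice with PBS. Staining was 50 nM LysoTracker Red for 20–30 min at 37 °C, PBS washes, then 0.01 mM Hoechst for 15 min. Cells were fixed in 4% formaldehyde and imaged by confocal laser scanning microscopy.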

The subject of another data set is U87MG cells. The experiment in a line: FACS analysis of FITC-labeled PNA conjugate uptake. Conditions: 0.5 μM, 2 h. The method, boiled down: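 U87MG cells were seeded at 2.0×10^5 per well and left to adhere overnight. They were given 0.5 μM FITC-labelled conjugate in DMEM with 10% FCS for 2 h at 37 °C, either alone, with 10 mM NaN3 plus 10 mM 2-deoxy-D-glucose, or held at 4 °C. Cells were PBS-washed, trypsinised, pelleted, resuspended in cold PBS and filtered. Flow cytometry used 488 nm excitation, gated on untreated cells, and gave the % FITC-positive cells. Each condition was run in two repeats.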
(In general: Flow cytometry measures light scatter and fluorescence of single cells or particles in a stream.)

As to “5′-ACCCAATCGTCAGATTCCATATA-3′-C9 (head to tail) [C9–PNA-Scr]”, the “effect on viability of THESCs uterus cells” value in data set [1] is given as “negligible effects”. Besides, the “effect on viability of Nf08 uterus normal human fibroblast cells” value in data set [2] is recorded as “negligible effects”.

Take “5′-ACCCCTATCACAATTAGCATTAA-3′-C9 (head to tail) [C9–PNA]”: in the data set on U87MG glioblastoma cells [3], the colony formation entry is “substantial decrease in colony formation”. The “decrease in miR-155 in comparison to the scrambled control” value in the data set on miR-155 was “over 80%”. Moreover, the “effect on viability of THESCs uterus cells” value in data set [1] is recorded as “negligible effects”. Moreover, the “reduction in cell viability in comparison to the C9–PNA-Scr control” value with U87MG glioblastoma cells [4] is given as over 80%. The “effect on viability of Nf08 uterus normal human fibroblast cells” value in data set [2] is on record as “negligible effects”.

In the case of “FITC-Ahx-5′-ACCCCTATCACAATTAGCATTAA-3′-C9 (head to tail) [C9–PNA–FITC]”, in the data set with U87MG glioblastoma cells [5], the “cellular localization of FITC-labeled PNA” value was “predominantly found in lysosomes and, to a lesser extent, in nuclei” and the “cellular uptake by confocal microscopy of stained, fixed cells” value is on record as “strong punctate green signals”. Also, in the data set on U87MG cells (4 °C, versus control at 37 °C, two repeats), the “cellular uptake at 4 °C (ATP depletion) by FACS” value was “clear decrease in cellular uptake”. In addition, the “cellular uptake with 10 mM NaN3/10 mM 2-deoxy-D-glucose by FACS” value in the data set on U87MG cells (37 °C, versus control without inhibitors, two repeats) was “clear decrease in cellular uptake”.

For “FITC-Ahx-5′-ACCCCTATCACAATTAGCATTAA-3′-dK4 [dK4–PNA–FITC]”, the “cellular uptake by confocal microscopy of stained, fixed cells” value in the data set on U87MG glioblastoma cells [5] is on record as “negligible uptake”. The “cellular uptake, change in FITC fluorescence by FACS” value with U87MG cells (37 °C, complete medium, flow cytometry 488 nm) is “almost no change in fluorescence”.
